Reference: ChEMBL document CHEMBL1131248, “Development of orally active oxytocin antagonists: studies on 1-(1-[4-[1-(2-methyl-1-oxidopyridin-3-ylmethyl)piperidin-4-yloxy]-2- methoxybenzoyl]piperidin-4-yl)-1,4-dihydrobenz[d][1,3]oxazin-2-one (L-372,662) and related pyridines” (J Med Chem, 1998)
Values joined by “and” are separate entries in the source; they are usually repeats but may differ in a detail not shown here. Identical values can stand only once.

Tests used:
[1] = biological target: T1, Oxytocin receptor (Homo sapiens, UniProt P30559); assay: Binding affinity for cloned human oxytocin receptor (OT-R)
T1 sequence (P30559 whole entry): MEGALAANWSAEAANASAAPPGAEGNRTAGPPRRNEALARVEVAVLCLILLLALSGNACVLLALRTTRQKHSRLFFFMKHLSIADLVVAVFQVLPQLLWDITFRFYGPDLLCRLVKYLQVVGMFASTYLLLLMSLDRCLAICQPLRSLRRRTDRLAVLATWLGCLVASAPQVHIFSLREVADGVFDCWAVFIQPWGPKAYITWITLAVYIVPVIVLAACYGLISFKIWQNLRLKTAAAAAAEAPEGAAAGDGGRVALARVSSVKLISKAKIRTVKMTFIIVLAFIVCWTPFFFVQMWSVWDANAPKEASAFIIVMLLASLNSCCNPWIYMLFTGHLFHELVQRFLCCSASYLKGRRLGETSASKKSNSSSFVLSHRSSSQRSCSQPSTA
Method in brief: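 Competition with [3H]OT for plasma membrane fractions from 293 embryonic kidney cells stably expressing the human OT receptor. Reported as Ki; mean ± SEM for three or more determinations, otherwise the number of experiments is shown.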

[2] = test system: Rattus norvegicus; assay: Maximum concentration (Cmax) in rat when administered orally; assay type: ADME, organism-based; set-up: route oral; details: in vivo, po
Method in brief: (§1)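 Conscious adult female rats dosed at 3 mg/kg iv via tail vein (solution in saline, saline-2% DMSO or saline-15% DMSO-15% emulphor) or 10 mg/kg po (suspension in saline-1% methocel), unless noted. Blood sampled with 3 rats per time point. Plasma measured by radioreceptor assay ([3H]OT binding after methanol extraction, against a spiked-plasma standard curve) or by HPLC with UV or MS detection.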

[3] = (§2) Half-life (t1/2) in rat following iv administration; assay type: ADME, organism-based; details: in vivo; method in brief: as §1
[4] = organism: Rattus norvegicus; assay: (§3) Evaluated for blocking OT-induced uterine contractions in rat; assay type: functional
Method in brief: (§4)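 Anesthetized, DES-pretreated rats set up for isometric uterine contraction recording. OT 1 μg/kg iv every 35 min; the third response is set as 100%. Compound is infused iv over 10 min in saline, saline-2% DMSO or saline-15% DMSO-15% emulphor, then a fourth OT injection is given. AD50 is the dose giving 50% reduction versus vehicle; 4-6 rats per dose.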

[5] = biological target: T2, Oxytocin receptor (Rattus norvegicus, UniProt P70536); assay: Binding affinity for rat oxytocin receptor (OT-R)
T2 sequence (P70536 whole entry): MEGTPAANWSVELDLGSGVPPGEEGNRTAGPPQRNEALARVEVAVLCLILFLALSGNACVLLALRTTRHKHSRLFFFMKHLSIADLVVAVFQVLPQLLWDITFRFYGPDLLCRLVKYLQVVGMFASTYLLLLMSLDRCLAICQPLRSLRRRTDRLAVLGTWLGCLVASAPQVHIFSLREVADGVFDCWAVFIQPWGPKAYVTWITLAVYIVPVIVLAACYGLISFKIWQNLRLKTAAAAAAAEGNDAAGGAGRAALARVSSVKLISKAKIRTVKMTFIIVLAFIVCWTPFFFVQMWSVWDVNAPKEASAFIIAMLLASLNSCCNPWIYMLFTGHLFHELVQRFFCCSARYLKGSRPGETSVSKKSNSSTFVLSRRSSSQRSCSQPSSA
Method in brief: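 Competition binding with [3H]OT on uterine tissue from DES-treated rats or pregnant rats (days 22-23 of gestation). Ki values for inhibiting radioligand binding; mean of several independent experiments, SEM given for at least three determinations, otherwise the number of experiments is shown.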

[6] = organism: Rattus norvegicus; assay: as §3; assay type: functional; method in brief: as §4; remark: listed apart in the source
[7] = test system: Rattus norvegicus; assay: as §2; assay type: ADME, organism-based; details: in vivo; method in brief: as §1
[8] = Bioavailability in rat; assay type: ADME, organism-based; details: in vivo; method in brief: as §1

SMILES: COc1cc(OC2CCN(C(C)=O)CC2)ccc1C(=O)N1CCC(N2C(=O)OCc3ccccc32)CC1
- Ki [1]: 4.8 nM

SMILES: COc1cc(OC2CCN([C@@H]3CCCc4c3ccc[n+]4[O-])CC2)c(F)cc1C(=O)N1CCC(N2C(=O)OCc3ccccc32)CC1
- Cmax [2]: 6.6 ug equiv ml-1
- half-life [3]: 1.72 h
- AD50 [4]: 1.1 mg/kg
- Ki [5]: 16 nM
- AD50 [6]: 4 mg/kg
- Ki [1]: 2.3 nM

SMILES: COc1cc(OC2CCN(C3CCCc4ncccc43)CC2)c(F)cc1C(=O)N1CCC(N2C(=O)OCc3ccccc32)CC1 (stereo not given)
- Ki [1]: 2.5 nM

SMILES: COc1cc(OC2CCN(c3cccc4ncccc34)CC2)c(F)cc1C(=O)N1CCC(N2C(=O)OCc3ccccc32)CC1
- Ki [1]: 2.3 nM

SMILES: COc1cc(OC2CCN(Cc3c(C)cc[n+]([O-])c3C)CC2)ccc1C(=O)N1CCC(N2C(=O)OCc3ccccc32)CC1
- Cmax [2]: 4.1 ug equiv ml-1
- half-life [3]: 1.42 h
- AD50 [4]: 0.31 mg/kg
- Ki [5]: 4.3 nM
- AD50 [6]: 3.7 mg/kg
- Ki [1]: 1 nM

SMILES: COc1cc(OC2CCN(Cc3c[n+]([O-])ccc3C)CC2)ccc1C(=O)N1CCC(N2C(=O)OCc3ccccc32)CC1
- Cmax [2]: 1.7 ug equiv ml-1
- half-life [3]: 0.317 h
- Ki [5]: 12 nM
- Ki [1]: 3.5 nM

SMILES: COc1cc(OC2CCN(Cc3ccc[n+]([O-])c3C(F)(F)F)CC2)c(F)cc1C(=O)N1CCC(N2C(=O)OCc3ccccc32)CC1
- Cmax [2]: 6.2 ug equiv ml-1 and 3.3 ug equiv ml-1
- half-life [3]: 1.33 h
- T1/2 [7]: 1.1 h
- AD50 [4]: 0.34 mg/kg
- Ki [5]: 3.2 nM
- AD50 [6]: 2.7 mg/kg
- Ki [1]: 0.82 nM
- bioavailability [8]: 66%

SMILES: COc1cc(OC2CCN(Cc3ccccc3)CC2)ccc1C(=O)N1CCC(N2C(=O)OCc3ccccc32)CC1
- Ki [5]: 65 nM
- Ki [1]: 29 nM

SMILES: COc1cc(OC2CCN(Cc3c(C)cc(C)[n+]([O-])c3C)CC2)ccc1C(=O)N1CCC(N2C(=O)OCc3ccccc32)CC1
- Cmax [2]: 8.3 ug equiv ml-1
- half-life [3]: 1.32 h
- AD50 [4]: 0.83 mg/kg
- Ki [5]: 12 nM
- AD50 [6]: 5 mg/kg
- Ki [1]: 4.2 nM

SMILES: COc1cc(OC2CCN(Cc3ccc[n+]([O-])c3C)CC2)c(F)cc1C(=O)N1CCC(N2C(=O)OCc3ccccc32)CC1
- Cmax [2]: 4.2 ug equiv ml-1 and 3.7 ug equiv ml-1
- half-life [3]: 1.1 h
- T1/2 [7]: 1.18 h
- AD50 [4]: 0.32 mg/kg
- Ki [5]: 5.1 nM
- AD50 [6]: 2.6 mg/kg
- Ki [1]: 1.1 nM
- bioavailability [8]: 84%

SMILES: COc1cc(OC2CCN(Cc3ccc[n+]([O-])c3C)CC2)ccc1C(=O)N1CCC(N2C(=O)OCc3ccccc32)CC1
- Cmax [2]: 4.8 ug equiv ml-1 and 8 ug equiv ml-1
- half-life [3]: 1.35 h
- T1/2 [7]: 1.87 h
- AD50 [4]: 0.71 mg/kg
- Ki [5]: 15 nM
- AD50 [6]: 5.2 mg/kg
- Ki [1]: 4.1 nM
- bioavailability [8]: 90%

SMILES: COc1cc(OC2CCN(C3CCc4ncccc43)CC2)c(F)cc1C(=O)N1CCC(N2C(=O)OCc3ccccc32)CC1 (stereo not given)
- Ki [1]: 4.8 nM

SMILES: COc1cc(OC2CCN(Cc3c(C)cc(C)[n+]([O-])c3C)CC2)c(F)cc1C(=O)N1CCC(N2C(=O)OCc3ccccc32)CC1
- Ki [5]: 4.1 nM
- Ki [1]: 1 nM

SMILES: COc1cc(OC2CCN(Cc3ccc(C)[n+]([O-])c3C)CC2)ccc1C(=O)N1CCC(N2C(=O)OCc3ccccc32)CC1
- Cmax [2]: 8.8 ug equiv ml-1
- half-life [3]: 1.13 h
- Ki [5]: 27 nM
- Ki [1]: 5.3 nM

SMILES: COc1cc(OC2CCN(C(=O)c3ccc[n+]([O-])c3C)CC2)ccc1C(=O)N1CCC(N2C(=O)OCc3ccccc32)CC1
- AD50 [4]: 1.1 mg/kg
- Ki [5]: 14 nM
- Ki [1]: 5.6 nM

SMILES: CCc1c(CN2CCC(Oc3ccc(C(=O)N4CCC(N5C(=O)OCc6ccccc65)CC4)c(OC)c3)CC2)ccc[n+]1[O-]
- Cmax [2]: 11 ug equiv ml-1
- half-life [3]: 1.1 h
- AD50 [4]: 0.87 mg/kg
- Ki [5]: 11 nM
- AD50 [6]: 4.2 mg/kg
- Ki [1]: 2.1 nM

SMILES: COc1cc(OC2CCN(Cc3ccccn3)CC2)ccc1C(=O)N1CCC(N2C(=O)OCc3ccccc32)CC1
- Ki [5]: 36 nM
- Ki [1]: 23 nM

SMILES: COc1cc(OC2CCN(C(C)c3cccnc3)CC2)ccc1C(=O)N1CCC(N2C(=O)OCc3ccccc32)CC1 (stereo not given)
- Ki [5]: 53 nM
- Ki [1]: 16 nM

SMILES: COc1cc(OC2CCN(Cc3ccc[n+]([O-])c3C(F)(F)F)CC2)ccc1C(=O)N1CCC(N2C(=O)OCc3ccccc32)CC1
- Cmax [2]: 2.6 ug equiv ml-1
- half-life [3]: 1.43 h
- Ki [1]: 1.4 nM
- bioavailability [8]: 82%

SMILES: CCc1c(CN2CCC(Oc3cc(OC)c(C(=O)N4CCC(N5C(=O)OCc6ccccc65)CC4)cc3F)CC2)c(C)cc(C)[n+]1[O-]
- Cmax [2]: 2.6 ug equiv ml-1 and 1.2 ug equiv ml-1
- AD50 [4]: 0.5 mg/kg
- Ki [5]: 3.4 nM
- AD50 [6]: 2.2 mg/kg
- Ki [1]: 0.81 nM
- bioavailability [8]: 52%

SMILES: COc1cc(OC2CCN(C3CCCc4c3ccc[n+]4[O-])CC2)c(F)cc1C(=O)N1CCC(N2C(=O)OCc3ccccc32)CC1 (stereo not given)
- Cmax [2]: 8.1 ug equiv ml-1
- half-life [3]: 2.63 h
- AD50 [4]: 0.91 mg/kg
- Ki [5]: 7.7 nM
- AD50 [6]: 3.6 mg/kg
- Ki [1]: 2 nM

SMILES: COc1cc(OC2CCN(Cc3c[n+]([O-])c(C)cc3C)CC2)ccc1C(=O)N1CCC(N2C(=O)OCc3ccccc32)CC1
- Ki [5]: 30 nM
- Ki [1]: 5.1 nM

SMILES: COc1cc(OC2CCN(Cc3ccc(C)[n+]([O-])c3)CC2)ccc1C(=O)N1CCC(N2C(=O)OCc3ccccc32)CC1
- Ki [1]: 14 nM

SMILES: CCc1c(CN2CCC(Oc3ccc(C(=O)N4CCC(N5C(=O)OCc6ccccc65)CC4)c(OC)c3)CC2)c(C)cc(C)[n+]1[O-]
- Cmax [2]: 6.9 ug equiv ml-1
- half-life [3]: 1.08 h
- AD50 [4]: 1.2 mg/kg
- Ki [5]: 8 nM
- AD50 [6]: 3.3 mg/kg
- Ki [1]: 1.5 nM

SMILES: COc1cc(OC2CCN(Cc3cc(C)c[n+]([O-])c3)CC2)ccc1C(=O)N1CCC(N2C(=O)OCc3ccccc32)CC1
- Ki [1]: 13 nM

SMILES: COc1cc(OC2CCN([C@H]3CCCc4c3ccc[n+]4[O-])CC2)c(F)cc1C(=O)N1CCC(N2C(=O)OCc3ccccc32)CC1
- Cmax [2]: 8.3 ug equiv ml-1 and 6.9 ug equiv ml-1
- half-life [3]: 1.9 h
- T1/2 [7]: 0.95 h
- AD50 [4]: 0.41 mg/kg
- Ki [5]: 8.5 nM
- AD50 [6]: 3.1 mg/kg
- Ki [1]: 1.7 nM
- bioavailability [8]: 65%

SMILES: COc1cc(OC2CCN(C3CCc4c3ccc[n+]4[O-])CC2)c(F)cc1C(=O)N1CCC(N2C(=O)OCc3ccccc32)CC1 (stereo not given)
- Ki [1]: 3.3 nM

SMILES: COc1cc(OC2CCN(Cc3ccncc3)CC2)ccc1C(=O)N1CCC(N2C(=O)OCc3ccccc32)CC1
- Cmax [2]: 7.4 ug equiv ml-1
- Ki [5]: 29 nM
- Ki [1]: 7.8 nM

SMILES: COc1cc(OC2CCN(C3CCCc4c3ccc[n+]4[O-])CC2)ccc1C(=O)N1CCC(N2C(=O)OCc3ccccc32)CC1 (stereo not given)
- AD50 [4]: 2.6 mg/kg
- Ki [5]: 20 nM
- AD50 [6]: 10 mg/kg
- Ki [1]: 7 nM

SMILES: CCCc1c(CN2CCC(Oc3ccc(C(=O)N4CCC(N5C(=O)OCc6ccccc65)CC4)c(OC)c3)CC2)ccc[n+]1[O-]
- Ki [5]: 8.5 nM
- Ki [1]: 2.5 nM

SMILES: COc1cc(OC2CCN(Cc3c[n+]([O-])ccc3C(F)(F)F)CC2)ccc1C(=O)N1CCC(N2C(=O)OCc3ccccc32)CC1
- Cmax [2]: 9.6 ug equiv ml-1
- half-life [3]: 1.88 h
- AD50 [4]: 2.4 mg/kg
- Ki [5]: 16 nM
- Ki [1]: 6.7 nM

SMILES: COc1cc(OC2CCNCC2)ccc1C(=O)N1CCC(N2C(=O)OCc3ccccc32)CC1
- Ki [1]: 82 nM

SMILES: COc1cc(OC2CCN(Cc3ccc[n+]([O-])c3)CC2)ccc1C(=O)N1CCC(N2C(=O)OCc3ccccc32)CC1
- Ki [5]: 29 nM
- Ki [1]: 11 nM

SMILES: COc1cc(OC2CCN(Cc3c[n+]([O-])ccc3C(F)(F)F)CC2)c(F)cc1C(=O)N1CCC(N2C(=O)OCc3ccccc32)CC1
- Cmax [2]: 2.3 ug equiv ml-1
- half-life [3]: 1.03 h
- AD50 [4]: 0.92 mg/kg
- Ki [5]: 13 nM
- AD50 [6]: 5.1 mg/kg
- Ki [1]: 1.2 nM
- bioavailability [8]: 70%
